For data set [1], the target named is 5-hydroxytryptamine receptor 2B (Homo sapiens, UniProt P41595). Nature of the data set: Antagonist activity against 5-HT2B […] receptor (unknown origin) transfected in human HEK293T cells assessed as inhibition constant incubated for 15 mins by luminescence counter analysis. Format: functional, cell-based.
The nature of data set [2]: Binding affinity to GPR68 H269F mutant expressed in human HEK293T cells assessed as cAMP production in presence of H+ proton by Split-luciferase based luminescence counter analysis. Conditions: condition central nervous system disease. The procedure, abridged: (§1)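 Proton concentration-response of GPR68 (wild type or E160A/K/Q, R189L/M, H269F mutants) in transiently transfected HEK293-T cells. Read-out: GloSensor cAMP, with luciferin loading 90 min at 37°C at pH 8.4. Run with and without increasing modulator concentrations; 20 min at room temperature before luminescence. Proton KA fixed to the proton EC50 without modulator. KB, τA, α, β fitted globally with an operational allosteric model. n=4.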

The target of a further data set is Adenosine receptor A2a (Homo sapiens, UniProt P29274). Nature of the data set: Antagonist activity against A2A adenosine receptor (unknown origin) transfected in human HEK293T cells assessed as inhibition constant […] by luminescence counter analysis. Type of data set: functional, cell-based.
Data set [3] deals with C-X-C chemokine receptor type 4 (Homo sapiens) (UniProt P61073). Briefly: Antagonist activity against CXCR4 receptor (unknown origin) transfected in human HEK293T cells at 10 uM incubated for 15 mins in presence of AMD3100 by luminescence counter analysis. Type of data set: functional, cell-based. The procedure, abridged: (§2)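 HEK293-T cells transiently transfected with CXCR4 and the GloSensor cAMP reporter, plated in DMEM with 1% dialyzed FBS. Test compound at 10 μM in 20 mM HEPES/HBSS, pH 7.4, 15 min at room temperature. Agonist mode: luciferin (4 mM final) plus 200 nM isoproterenol added, 20 min. Antagonist mode: compound 10 min, then reference agonist at EC80 for 10 min, then luciferin/isoproterenol. Luminescence read. CXCL12 (1 or 3 μM) is the agonist control and AMD3100 (10 μM) the antagonist control. n=2.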

The target is the same in data set [4]. Briefly: Agonist activity against CXCR4 receptor (unknown origin) transfected in human HEK293T cells at 10 uM incubated for 15 mins in presence of CXCL12 by luminescence counter analysis. Format: functional, cell-based. The procedure, abridged:
as §2

Data set [5] is described as follows: Positive allosteric modulator activity at GPR68 H269F mutant transfected in human HEK293T cells assessed as proton-mediated calcium release at 10 uM incubated for 10 mins by Fluo-4 Direct calcium dye based FLIPR assay (reference value: 6.44 +/- 0.02). Type of data set: cell-based. The following applies: HEK-293T.
Data set [6] can be described thus: Positive allosteric modulator activity at GPR68 E160K mutant transfected in human HEK293T cells assessed as proton-mediated calcium release at 10 uM incubated for 10 mins by Fluo-4 Direct calcium dye based FLIPR assay (reference value: 1.38 +/- 0.01 %). Conditions: HEK-293T, condition central nervous system disease.
The species named for another data set is Mus musculus. Nature of the data set: Antipsychotic activity against GPR68 knockout C57BL/6 mouse assessed as cued memory retrieval by Morris water maze test. Format: functional, organism-based.
The target in data set [7] is T1, G-protein coupled receptor 68 (Homo sapiens, UniProt Q15743). Briefly: Positive allosteric modulator activity at GPR68 expressed in human HEK293T cells assessed as proton-mediated calcium release at 10 uM incubated for 10 mins by Fluo-4 Direct calcium dye based FLIPR assay (reference value: 1.30 %). Type of data set: functional, cell-based.
Data set [8] has as its target T1, G-protein coupled receptor 68. Briefly: Positive allosteric modulator activity at GPR68 expressed in human HEK293T cells assessed as proton-mediated phosphatidylinositol hydrolysis on pH 8.4 at 10 uM incubated for 20 mins by TriLuxMicroBeta counter analysis. Type of data set: functional, cell-based. Conditions: filed as positive allosteric modulator. The procedure, abridged: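 GPR68-transfected HEK293-T cells labeled overnight with 3H-inositol (1 μCi/well) in inositol-free DMEM with 5% dialyzed FBS. Treated for 20 min at pH 8.4 in HBSS with 10 mM HEPES, 10 mM MES and 20 mM LiCl, compound at 10 μM. Extracted with 50 mM ice-cold formic acid, 30 min at 4°C. Captured on YSi beads and counted (cpm/well). n=3. 4-parameter logistic fit.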

The nature of data set [9]: Positive allosteric modulator activity at GPR68 R189M mutant expressed in human HEK293T cells assessed as cAMP production in presence of H+ proton by Split-luciferase based luminescence counter analysis (reference value: 6.71+/-0.03). The following applies: HEK-293T. Format: cell-based. The procedure, abridged: as §1
On the technique in general: cAMP levels reflect the balance of adenylyl cyclase and phosphodiesterase activity.

The nature of data set [10]: Positive allosteric modulator activity at GPR68 E160A mutant expressed in human HEK293T cells assessed as cAMP production in presence of H+ proton by Split-luciferase based luminescence counter analysis (reference value: 6.6+/-0.3 %). The following applies: HEK-293T, condition central nervous system disease. The procedure, abridged:
as §1

The nature of data set [11]: Binding affinity to GPR68 E160A mutant expressed in human HEK293T cells assessed as cAMP production in presence of H+ proton by Split-luciferase based luminescence counter analysis. Conditions: condition central nervous system disease. The procedure, abridged:
as §1

A short description of data set [12]: Positive allosteric modulator activity at GPR68 E160Q mutant expressed in human HEK293T cells assessed as cAMP production in presence of H+ proton by Split-luciferase based luminescence counter analysis (reference value: 17.0+/-1.5 %). Conditions: HEK-293T, condition central nervous system disease. The procedure, abridged: as §1
Data set [13] is described as follows: Positive allosteric modulator activity at GPR68 H269F mutant expressed in human HEK293T cells assessed as cAMP production in presence of H+ proton by Split-luciferase based luminescence counter analysis (reference value: 5.75+/-0.03). Format: cell-based. Conditions: HEK-293T. The procedure, abridged: as §1
The nature of data set [14]: Positive allosteric modulator activity at GPR68 R189L mutant expressed in human HEK293T cells assessed as cAMP production in presence of H+ proton by Split-luciferase based luminescence counter analysis (reference value: 7.20+/-0.03). Type of data set: cell-based. Conditions: HEK-293T. The procedure, abridged:
as §1

Data set [15] can be described thus: Positive allosteric modulator activity at GPR68 H269F mutant expressed in human HEK293T cells assessed as cAMP production in presence of H+ proton by Split-luciferase based luminescence counter analysis (reference value: 17.7+/-0.8 %). The following applies: HEK-293T, condition central nervous system disease. The procedure, abridged:
as §1

Data set [16] in a line: Positive allosteric modulator activity at GPR68 H269F mutant transfected in human HEK293T cells assessed as proton-mediated calcium release at 10 uM incubated for 10 mins by Fluo-4 Direct calcium dye based FLIPR assay (reference value: 1.57 +/- 0.01 %). Conditions: HEK-293T, condition central nervous system disease.
A short description of data set [17]: Positive allosteric modulator activity at GPR68 E160K mutant expressed in human HEK293T cells assessed as cAMP production in presence of H+ proton by Split-luciferase based luminescence counter analysis (reference value: 6.70+/-0.08). The following applies: HEK-293T. Type of data set: cell-based. The procedure, abridged:
as §1

A short description of data set [18]: Toxicity in C57BL/6 mouse assessed as decreased contextual memory retrieval. The following applies: in vivo. The procedure, abridged:
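Fear conditioning in wild-type and GPR68 KO C57BL/6J congenic mice. Training was 8 min: 3 pairings of a 30-s, 90 dB, 5 kHz tone with a 2-s, 0.6 mA foot shock. Context freezing scored at 24 h over 5 min; cue test at 48 h over 6 min. Freezing defined as no movement for 0.5 s. Compound 10 mg/kg in 10% Tween 80 or saline, 30 min before training. n=6–8 per group. Two-way ANOVA with Bonferroni post-hoc test.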

Data set [19] can be described thus: Binding affinity to GPR68 E160K mutant expressed in human HEK293T cells assessed as cAMP production in presence of H+ proton by Split-luciferase based luminescence counter analysis. The following applies: condition central nervous system disease. The procedure, abridged: as §1

The record followed here is ChEMBL document CHEMBL5661984, “Allosteric ligands for the pharmacologically dark receptors GPR68 and GPR65” (Nature, 2015).

Active and inactive are the calls of the source.

T1 sequence (Q15743 whole entry): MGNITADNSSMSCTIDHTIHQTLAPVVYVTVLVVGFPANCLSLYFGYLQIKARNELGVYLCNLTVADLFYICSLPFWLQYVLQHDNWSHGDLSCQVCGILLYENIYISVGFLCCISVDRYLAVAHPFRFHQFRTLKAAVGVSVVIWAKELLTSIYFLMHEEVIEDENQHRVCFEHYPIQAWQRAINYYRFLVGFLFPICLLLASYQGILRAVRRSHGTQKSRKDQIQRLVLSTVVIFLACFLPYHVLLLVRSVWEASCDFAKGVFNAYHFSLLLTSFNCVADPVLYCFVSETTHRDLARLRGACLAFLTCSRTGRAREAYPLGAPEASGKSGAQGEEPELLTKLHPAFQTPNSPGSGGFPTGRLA
Chain of C-X-C chemokine receptor type 4 (Homo sapiens) (P61073 whole entry): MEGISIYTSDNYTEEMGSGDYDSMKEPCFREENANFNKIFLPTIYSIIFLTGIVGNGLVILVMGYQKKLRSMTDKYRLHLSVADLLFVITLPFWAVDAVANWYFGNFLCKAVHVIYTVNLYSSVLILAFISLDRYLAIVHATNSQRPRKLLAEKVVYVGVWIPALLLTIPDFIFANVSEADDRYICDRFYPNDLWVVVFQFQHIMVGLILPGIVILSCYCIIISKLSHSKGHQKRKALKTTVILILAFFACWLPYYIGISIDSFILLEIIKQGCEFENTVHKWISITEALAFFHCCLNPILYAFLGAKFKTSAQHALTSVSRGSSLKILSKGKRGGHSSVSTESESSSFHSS
Chain of Adenosine receptor A2a (P29274 whole entry): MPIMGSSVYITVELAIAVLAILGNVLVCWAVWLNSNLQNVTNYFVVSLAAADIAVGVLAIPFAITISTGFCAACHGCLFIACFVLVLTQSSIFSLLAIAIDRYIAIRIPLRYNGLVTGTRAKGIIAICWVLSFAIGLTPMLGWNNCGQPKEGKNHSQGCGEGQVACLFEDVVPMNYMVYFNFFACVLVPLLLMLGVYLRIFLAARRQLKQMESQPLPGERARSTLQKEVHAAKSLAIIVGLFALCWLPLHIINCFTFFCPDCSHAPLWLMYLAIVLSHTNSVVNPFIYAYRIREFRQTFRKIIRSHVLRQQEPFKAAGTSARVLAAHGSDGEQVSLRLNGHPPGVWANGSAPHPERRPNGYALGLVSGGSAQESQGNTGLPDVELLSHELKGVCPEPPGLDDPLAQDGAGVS
Chain of 5-hydroxytryptamine receptor 2B (P41595 whole entry): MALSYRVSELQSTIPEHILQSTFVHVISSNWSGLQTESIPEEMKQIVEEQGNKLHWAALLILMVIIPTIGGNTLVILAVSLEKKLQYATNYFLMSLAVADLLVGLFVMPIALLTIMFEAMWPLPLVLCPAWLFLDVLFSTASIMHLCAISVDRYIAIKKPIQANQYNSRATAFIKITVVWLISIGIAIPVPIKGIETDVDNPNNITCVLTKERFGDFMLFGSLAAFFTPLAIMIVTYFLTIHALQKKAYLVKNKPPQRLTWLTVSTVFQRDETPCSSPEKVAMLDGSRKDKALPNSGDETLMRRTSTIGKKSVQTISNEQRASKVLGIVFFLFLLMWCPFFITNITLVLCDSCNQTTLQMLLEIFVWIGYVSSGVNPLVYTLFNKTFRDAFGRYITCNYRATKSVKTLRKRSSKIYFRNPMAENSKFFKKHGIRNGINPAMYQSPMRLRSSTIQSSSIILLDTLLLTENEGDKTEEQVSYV

As to `Nc1nc(NCc2ccccc2)nc(-c2ccccc2CO)n1` [Ogerin], the Ki in data set [1] stood at 736 nM; on Adenosine receptor A2a, 220 nM. The pKb amounted to 4.33 in data set [2], 4.67 in data set [11] and 4.98 in data set [19]. Besides, the result (in data set [3]; in data set [4]; in the data set filed under Mus musculus) was inactive. Further, the EC50 in [5] is 145 nM; in data set [9], 191 nM; in data set [13], 398 nM; in data set [14], 43.7 nM; in [17] it was 77.6 nM. In addition, the Emax at 10 µM in data set [6] is 1.12%; in data set [16], 1.56%. Also, the Emax in data set [7] worked out at 1.07%; in data set [10], 11.7%; in [12] it was 27.5%; in data set [15], 45.1%. Besides, in data set [8], the outcome was Active. The Activity entry in [18] is given as “Toxic”.

The Ki is a dissociation constant, usually derived from enzyme kinetics or from competition with a known ligand. The term pKb denotes −log10 of the Kb, conventionally taken in molar units. As usually defined, the EC50 is the concentration needed to bring the measured effect to its halfway point. A word on the Emax: it is the maximal effect, on the per cent scale that the assay sets.
